Test results taken from ChEMBL document CHEMBL1250450, “Well-defined regions of the Plasmodium falciparum reticulocyte binding protein homologue 4 mediate interaction with red blood cell membrane” (J Med Chem, 2010).
Calls of active or inactive are those of the source. Residues, ends and D or L forms follow the SMILES beside them.

Legend:
Homo sapiens [1] = species on record: Homo sapiens; assay: Binding affinity to RBC membrane receptor in 150 uU/mL neuraminidase pretreated human RBC relative to untreated RBC
Procedure, shortened: (§1)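 Human RBCs (60% hematocrit) treated 1 h at 37 °C with neuraminidase (150 μU/mL), chymotrypsin (1 mg/mL) or trypsin (1 mg/mL). Standard radiolabeled-peptide binding then run on treated cells at 20% hematocrit. Binding expressed relative to untreated RBCs set as 100%.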

Homo sapiens [2] = species on record: Homo sapiens; assay: Binding affinity to RBC membrane receptor in human RBC assessed as specific binding activity measured as ratio of specifically bound peptide/added peptide by gamma counter
Procedure, shortened: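 1 × 10^8 healthy-donor RBCs incubated in triplicate with four rising concentrations of 125I-peptide (0-560 nM), with or without unlabeled peptide, then washed in HBS (pH 7.4) and gamma-counted. Specific binding (total minus nonspecific) plotted against added peptide; the slope is the specific binding activity. The HABP cutoff is ≥2%.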

Homo sapiens [3] = species on record: Homo sapiens; assay: Binding affinity to RBC membrane receptor in 1 mg/mL trypsin pretreated human RBC relative to untreated RBC; procedure, shortened: as §1
Plasmodium falciparum [4] = assay: Antiplasmodial activity against Plasmodium falciparum FCB2 assessed as inhibition of merozoite invasion of human erythrocytes at 200 uM after 18 hrs using hydroethidine staining by flow cytometry; assay type: functional; conditions: FCB2, 18 h
Procedure, shortened: (§2)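 Schizont-synchronized P. falciparum FCB-2 cultures incubated in triplicate with peptide (100 and 200 μM) using normal RBCs or, for the neuraminidase line, neuraminidase-treated RBCs. 37 °C for 18 h under 5% O2, 5% CO2, 90% N2. Cells washed with PBS, hydroethidine-labeled, read by flow cytometry (FL2). Inhibition controls were EGTA- and chloroquine-treated infected RBCs; uninfected RBCs served as invasion control.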

Homo sapiens [5] = species on record: Homo sapiens; assay: Binding affinity to RBC membrane receptor in 1 mg/mL chymotrypsin pretreated human RBC relative to untreated RBC; procedure, shortened: as §1
Plasmodium falciparum [6] = assay: Antiplasmodial activity against Plasmodium falciparum FCB2 assessed as inhibition of merozoite invasion of neuraminidase pretreated human erythrocytes at 200 uM after 18 hrs using hydroethidine staining by flow cytometry; assay type: functional; procedure, shortened: as §2
Homo sapiens [7] = species on record: Homo sapiens; assay: Binding affinity of radio labeled compound to 20 kDa RBC membrane receptor in human RBC cross-linked with bis-(sulfosuccinimidyl)suberate by autoradiography using SDS-PAGE
Procedure, shortened: (§3)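 Radioiodinated peptide (chloramine-T method) incubated with 2.1 × 10^7 human RBCs, then cross-linked with BS3 (1 mg/mL) for 1 h at 4 °C. Reaction stopped with Tris-HCl. Membranes lysed (Tris/NaCl/EDTA/PMSF), mixed with Laemmli buffer, spun 15000g for 15 min, resolved on 12% SDS-PAGE against prestained markers.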

[8] = Binding affinity to RBC membrane receptor in human RBC assessed as dissociation constant by gamma counter
Procedure, shortened: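 Saturation assay: 7.5 × 10^7 human RBCs incubated in triplicate with 125I-peptide over 0-2200 nM, with or without 6 nmol unlabeled peptide. Cells washed in HBS and counted by gamma counter. Kd, Hill coefficient and sites per cell came from Hill analysis.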

Homo sapiens [9] = species on record: Homo sapiens; assay: Binding affinity of radio labeled compound to 25 kDa RBC membrane receptor in human RBC cross-linked with bis-(sulfosuccinimidyl)suberate by autoradiography using SDS-PAGE; procedure, shortened: as §3
Homo sapiens [10] = species on record: Homo sapiens; assay: Binding affinity of radio labeled compound to 32 kDa RBC membrane receptor in human RBC cross-linked with bis-(sulfosuccinimidyl)suberate by autoradiography using SDS-PAGE; procedure, shortened: as §3
Homo sapiens [11] = species on record: Homo sapiens; assay: Binding affinity of radio labeled compound to 22 kDa RBC membrane receptor in human RBC cross-linked with bis-(sulfosuccinimidyl)suberate by autoradiography using SDS-PAGE; procedure, shortened: as §3
Plasmodium falciparum [12] = assay: Antiplasmodial activity against Plasmodium falciparum FCB2 assessed as inhibition of merozoite invasion of human erythrocytes at 1.85 mg/mL after 18 hrs using hydroethidine staining by flow cytometry; assay type: functional; parameters: scale not given: the % may be the effect or the level left; procedure, shortened: as §2
Plasmodium falciparum [13] = assay: Antiplasmodial activity against Plasmodium falciparum FCB2 assessed as inhibition of merozoite invasion of human erythrocytes at 0.93 mg/mL after 18 hrs using hydroethidine staining by flow cytometry; assay type: functional; parameters: scale not given: the % may be the effect or the level left; procedure, shortened: as §2
Plasmodium falciparum [14] = assay: Antiplasmodial activity against Plasmodium falciparum FCB2 assessed as inhibition of merozoite invasion of human erythrocytes at 1.9 mg/mL after 18 hrs using hydroethidine staining by flow cytometry; assay type: functional; parameters: scale not given: the % may be the effect or the level left; procedure, shortened: as §2

| Activity (Homo sapiens [1]) | Activity (Homo sapiens [2]) | Activity (Homo sapiens [3]) | Activity (Homo sapiens [5]) | Activity (Homo sapiens [7]) | Kd [8] | Activity (Homo sapiens [9]) | Activity (Homo sapiens [10]) | Activity (Homo sapiens [11]) | Compound | inhibition at 200 µM (Plasmodium falciparum [4]) | inhibition at 200 µM (Plasmodium falciparum [6]) | Activity (Plasmodium falciparum [12]) | Activity (Plasmodium falciparum [13]) | Activity (Plasmodium falciparum [14]) |
| --- | --- | --- | --- | --- | --- | --- | --- | --- | --- | --- | --- | --- | --- | --- |
| 152% | > 2% | 79.4% | 209% | – | – | – | – | – | CC[C@H](C)[C@H](NC(=O)[C@H](Cc1cnc[nH]1)NC(=O)[C@H](CO)NC(=O)[C@@H]1CCCN1C(=O)[C@H](CCC(N)=O)NC(=O)[C@@H](NC(=O)[C@@H](N)CC(C)C)[C@@H](C)CC)C(=O)N[C@@H](Cc1cnc[nH]1)C(=O)N[C@@H](CC(C)C)C(=O)N[C@@H](Cc1cnc[nH]1)C(=O)N[C@@H](CCCCN)C(=O)N[C@@H](CCSC)C(=O)N[C@@H](CCCCN)C(=O)N[C@@H](CC(C)C)C(=O)N1CCC[C@H]1C(=O)N[C@H](C(=O)N[C@H](C(=O)N[C@@H](CCC(N)=O)C(=O)N[C@@H](CCC(N)=O)C(=O)N[C@@H](CCC(N)=O)C(=O)N[C@@H](Cc1ccc(O)cc1)C(=O)O)[C@H](C)O)[C@@H](C)CC | 48% | 43% | – | – | – |
| 101% | > 2% | 172% | 52.8% | Active | 870 nM | Active | Active | Active | CC[C@H](C)[C@H](NC(=O)[C@H](CC(=O)O)NC(=O)[C@H](CC(=O)O)NC(=O)[C@@H](NC(=O)[C@H](Cc1ccc(O)cc1)NC(=O)[C@H](CCCCN)NC(=O)[C@H](CCCCN)NC(=O)[C@@H](NC(=O)[C@H](CC(N)=O)NC(=O)[C@@H](NC(=O)[C@@H](N)CS)[C@@H](C)O)[C@@H](C)CC)[C@@H](C)O)C(=O)N[C@@H](CS)C(=O)N[C@@H](CC(C)C)C(=O)N[C@@H](CO)C(=O)N[C@H](C(=O)N[C@@H](CCCCN)C(=O)N1CCC[C@H]1C(=O)N[C@@H](CCCCN)C(=O)N[C@@H](C)C(=O)N[C@@H](CC(C)C)C(=O)O)[C@@H](C)CC (H-CTNIKKYTDDICLSIKPKAL-OH) | 52% | 47% | – | – | – |
| 80.7% | > 2% | 75.2% | 53.3% | Active | – | Active | Active | Active | H-CIQIKKKVDELYNIYDQLFK-OH | 46% | 50% | – | – | – |
| – | > 2% | – | – | – | – | – | – | – | H-EHTIYTLYQEIKTNLENIEQ-OH | 72% | 71% | – | – | – |
| 166% | > 2% | 24.9% | 31.4% | – | 1200 nM | – | – | – | H-LFDYTHLWDNAQFTRTKENI-OH | 50% | 58% | – | – | – |
| 94.9% | > 2% | 43% | 79.7% | – | 850 nM | – | – | – | H-LNFTHKTIQQILQQQYKNNT-OH | 45% | 47% | – | – | – |
| 94.3% | > 2% | 220% | 169% | – | – | – | – | – | H-NILMDEIENYVKKYTESNRI-OH | 46% | 49% | – | – | – |
| 89.5% | > 2% | 55.5% | 135% | – | – | – | – | – | H-NTTETQLNHIKQNINHFKYF-OH | 97% | 97% | – | – | – |
| 110% | > 2% | 1.01% | 0.01% | Active | – | Active | Active | Active | H-QEKNTLAQFLYNADIKKYID-OH | 38% | 53% | – | – | – |
| 93% | > 2% | 32% | 102% | Active | 880 nM | Active | Active | Active | H-QEQNRIYNELQNKIKQIKNV-OH | 85% | 88% | – | – | – |
| 312% | > 2% | 16.7% | 26.3% | – | 480 nM | – | – | – | H-YDKLNEHVINNLYTKSKDSL-OH | 43% | 39% | – | – | – |
| 153% | > 2% | 87% | 114% | Active | 400 nM | Active | Active | Active | H-YNKNNIKDIYQQFKNIQQQL-OH | 46% | 49% | – | – | – |

More lines, now with the values behind:

| Compound | Activity (Homo sapiens [1]) | Activity (Homo sapiens [2]) | Activity (Homo sapiens [3]) | Activity (Homo sapiens [5]) | Activity (Homo sapiens [7]) | Kd [8] | Activity (Homo sapiens [9]) | Activity (Homo sapiens [10]) | Activity (Homo sapiens [11]) | inhibition at 200 µM (Plasmodium falciparum [4]) | inhibition at 200 µM (Plasmodium falciparum [6]) | Activity (Plasmodium falciparum [12]) | Activity (Plasmodium falciparum [13]) | Activity (Plasmodium falciparum [14]) |
| --- | --- | --- | --- | --- | --- | --- | --- | --- | --- | --- | --- | --- | --- | --- |
| CCN(CC)CCCC(C)Nc1ccnc2cc(Cl)ccc12 (centres undefined) [CHLOROQUINE] | – | – | – | – | – | – | – | – | – | – | – | 97% | 96% | – |
| O=C(O)CN(CCOCCOCCN(CC(=O)O)CC(=O)O)CC(=O)O [EGTAZIC ACID] | – | – | – | – | – | – | – | – | – | – | – | – | – | 90% |
| H-FKQILELKEKEHYITNKHTY-OH | – | > 2% | – | – | – | – | – | – | – | 46% | 47% | – | – | – |
| H-KHIVNKIQENFKLNQNKYIH-OH | 115% | > 2% | 94.1% | 132% | – | 590 nM | – | – | – | 51% | 51% | – | – | – |
| H-KIMQNIQQTTNRLKINIKKIY-OH | 129% | > 2% | 15.2% | 60.1% | – | 750 nM | – | – | – | 54% | 46% | – | – | – |
| H-KNSQNQHDINKTHHTNNNYD-OH | – | – | – | – | – | – | – | – | – | 37% | 3% | – | – | – |
| H-LNTILHRNEQTKNATRSYNM-OH | 92.2% | > 2% | 43.9% | 22.5% | – | 850 nM | – | – | – | 47% | 46% | – | – | – |
| H-LPEHIKQKSVSELNIYMKQI-OH | – | > 2% | – | – | – | – | – | – | – | 41% | 42% | – | – | – |
| H-MLSIFQDTKYGKHKNQQILS-OH | 200% | > 2% | 93% | 93.2% | – | – | – | – | – | 52% | 42% | – | – | – |
| H-NEEENEMGYGITNKRKNSET-OH | – | < 2% | – | – | – | – | – | – | – | 43% | 40% | – | – | – |
| H-QIYKNELKDRIKETQTKINL-OH | 128% | > 2% | 0.03% | 288% | Active | 590 nM | Active | Active | Active | 47% | 49% | – | – | – |
| H-QNYNQENQEKSKMIDSENEK-OH | – | – | – | – | – | – | – | – | – | 39% | 37% | – | – | – |
